Source: ChEMBL document CHEMBL1137220, “2-(2-(dimethylaminomethyl)phenoxy)-5-iodophenylamine: an improved serotonin transporter imaging agent” (J Med Chem, 2004)

How the values were obtained:
[1] = Regional brain distribution in rat hippocampus was determined after 11 hours of intravenous administration of the compound; [125I]- is used as radioactive isotope; format: ADME, tissue-based; conditions: in vivo
Method in brief: (§1)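 Rats, three per group, injected with 10 μCi tracer in 0.2 mL saline via the femoral vein under ether anesthesia and killed by cardiac excision at the stated time. Cortex (frontal plus occipital), striatum, hippocampus, cerebellum and hypothalamus were dissected, weighed and gamma-counted. Values are % dose/g, calculated by comparison with counts of a 100-fold diluted aliquot of the injected dose.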

[2] = Regional brain distribution in rat hippocampus was determined after 30 min of intravenous administration of the compound; [125I]- is used as radioactive isotope; format: ADME, tissue-based; conditions: in vivo, 0.5 h; method in brief: as §1
[3] = Biodistribution in rat spleen was determined after 11 hours of intravenous administration of the compound; [125I]- is used as radioactive isotope; format: ADME, organism-based; conditions: in vivo
Method in brief: (§2)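 Rats, three per group, under ether anaesthesia, received 10 μCi of [¹²⁵I]-labelled tracer in 0.2 mL saline into the femoral vein. They were killed by cardiac excision under ether at each time point. Organs were removed, weighed and counted. Percent dose per organ was calculated against counts of a 1% aliquot of the injected dose (100-fold diluted) counted at the same time.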

[4] = Regional brain distribution in rat striatum was determined after 11 hours of intravenous administration of the compound; [125I]- is used as radioactive isotope; format: ADME, tissue-based; conditions: in vivo; method in brief: as §1
[5] = Biodistribution in rat blood was determined after 120 min of intravenous administration of the compound; [125I]- is used as radioactive isotope; format: ADME, organism-based; conditions: in vivo, 2 h
Method in brief: (§3)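 Rats under ether anesthesia, three per group, received 10 μCi tracer in 0.2 mL saline into the femoral vein. They were killed by cardiac excision under ether at each time point. Organs were removed, weighed and counted. Percent dose per organ was calculated against a 1%-of-injected-dose standard counted at the same time.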

[6] = Biodistribution in rat liver was determined after 11 hours of intravenous administration of the compound; [125I]- is used as radioactive isotope; format: ADME, organism-based; conditions: in vivo; method in brief: as §3
[7] = Biodistribution in rat spleen was determined after 240 min of intravenous administration of the compound; [125I]- is used as radioactive isotope; format: ADME, organism-based; conditions: in vivo, 4 h; method in brief: as §2
[8] = Regional brain distribution in rat striatum was determined after 120 min of intravenous administration of the compound; [125I]- is used as radioactive isotope; format: ADME, tissue-based; conditions: in vivo, 2 h; method in brief: as §1
[9] = Biodistribution in rat lung was determined after 2 min of intravenous administration of the compound; [125I]- is used as radioactive isotope; format: ADME, organism-based; conditions: in vivo; method in brief: as §3
[10] = Biodistribution in rat heart was determined after 30 min of intravenous administration of the compound; [125I]- is used as radioactive isotope; format: ADME, organism-based; conditions: in vivo, 0.5 h; method in brief: as §3
[11] = Regional brain distribution in rat striatum was determined after 60 min of intravenous administration of the compound; [125I]- is used as radioactive isotope; format: ADME, tissue-based; conditions: in vivo, 1 h; method in brief: as §1
[12] = Distribution ratio in hypothalamus and cerebellum was determined after 24 hours of intravenous administration of the compound; [125I]- is used as radioactive isotope; format: ADME, tissue-based; conditions: rat
Method in brief: (§4)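 After femoral-vein injection of 10 μCi [¹²⁵I] tracer in 0.2 mL saline under ether anaesthesia (three rats per group), brain regions were dissected, weighed and counted: cortex (frontal plus occipital), hippocampus, hypothalamus and cerebellum. %dose/g was calculated against a diluted injected-dose standard. Ratio = (region − cerebellum)/cerebellum on a %dose/g basis, with cerebellum as the background region.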

[13] = Biodistribution in rat brain was determined after 6 hours of intravenous administration of the compound; [125I]- is used as radioactive isotope; format: ADME, organism-based; conditions: in vivo; method in brief: as §3
[14] = Regional brain distribution in rat cortex was determined after 11 hours of intravenous administration of the compound; [125I]- is used as radioactive isotope; format: ADME; conditions: in vivo; method in brief: as §1
[15] = Distribution ratio in hypothalamus and cerebellum was determined after 120 min of intravenous administration of the compound; [125I]- is used as radioactive isotope; format: ADME, tissue-based; conditions: rat, 2 h; method in brief: as §4
[16] = Regional brain distribution in rat hippocampus was determined after 240 min of intravenous administration of the compound; [125I]- is used as radioactive isotope; format: ADME, tissue-based; conditions: in vivo, 4 h; method in brief: as §1
[17] = Biodistribution in rat brain was determined after 60 min of intravenous administration of the compound; [125I]- is used as radioactive isotope; format: ADME, organism-based; conditions: in vivo, 1 h; method in brief: as §3
[18] = Biodistribution in rat muscle was determined after 2 min of intravenous administration of the compound; [125I]- is used as radioactive isotope; format: ADME, organism-based, Muscle tissue; conditions: in vivo; method in brief: as §2
[19] = Distribution ratio in hypothalamus and cerebellum was determined after 30 min of intravenous administration of the compound; [125I]- is used as radioactive isotope; format: ADME, tissue-based; conditions: rat, 0.5 h
Method in brief: (§5)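 Rats, three per group, given 10 μCi tracer in 0.2 mL saline into the femoral vein under ether anesthesia, then killed by cardiac excision at the stated time. Brain regions were dissected, weighed and counted. Percent dose/g was calculated against a 1% diluted aliquot of the injected dose. The ratio is (region − cerebellum)/cerebellum on a % dose/g basis, with cerebellum as background.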

[20] = Regional brain distribution in rat striatum was determined after 2 min of intravenous administration of the compound; [125I]- is used as radioactive isotope; format: ADME, tissue-based; conditions: in vivo; method in brief: as §1
[21] = Distribution ratio in striatum and cerebellum was determined after 30 min of intravenous administration of the compound; [125I]- is used as radioactive isotope; format: ADME, tissue-based; conditions: rat, 0.5 h; method in brief: as §5
[22] = Distribution ratio in striatum and cerebellum was determined after 11 hrs of intravenous administration of the compound; [125I]- is used as radioactive isotope; format: ADME, tissue-based; conditions: rat; method in brief: as §5
[23] = Biodistribution in rat liver was determined after 24 hours of intravenous administration of the compound; [125I]- is used as radioactive isotope; format: ADME, organism-based; conditions: in vivo; method in brief: as §3
[24] = Distribution ratio in striatum and cerebellum was determined after 240 min of intravenous administration of the compound; [125I]- is used as radioactive isotope; format: ADME, tissue-based; conditions: rat, 4 h; method in brief: as §5
[25] = Biodistribution in rat heart was determined after 24 hours of intravenous administration of the compound; [125I]- is used as radioactive isotope; format: ADME, organism-based; conditions: in vivo; method in brief: as §3
[26] = Distribution ratio in striatum and cerebellum was determined after 60 min of intravenous administration of the compound; [125I]- is used as radioactive isotope; format: ADME, tissue-based; conditions: rat, 1 h; method in brief: as §5
[27] = Regional brain distribution in rat cortex was determined after 120 min of intravenous administration of the compound; [125I]- is used as radioactive isotope; format: ADME; conditions: in vivo, 2 h; method in brief: as §1
[28] = Biodistribution in rat liver was determined after 120 min of intravenous administration of the compound; [125I]- is used as radioactive isotope; format: ADME, organism-based; conditions: in vivo, 2 h; method in brief: as §3
[29] = Distribution ratio in hippocampus and cerebellum was determined after 60 min of intravenous administration of the compound; [125I]- is used as radioactive isotope; format: ADME, tissue-based; conditions: rat, 1 h; method in brief: as §4
[30] = Biodistribution in rat kidney was determined after 60 min of intravenous administration of the compound; [125I]- is used as radioactive isotope; format: ADME, organism-based; conditions: in vivo, 1 h; method in brief: as §3
[31] = Biodistribution in rat kidney was determined after 6 hours of intravenous administration of the compound; [125I]- is used as radioactive isotope; format: ADME, organism-based; conditions: in vivo; method in brief: as §3
[32] = Biodistribution in rat thyroid was determined after 120 min of intravenous administration of the compound; [125I]- is used as radioactive isotope; format: ADME, organism-based, Thyroid gland; conditions: in vivo, 2 h; method in brief: as §2
[33] = Distribution ratio in striatum and cerebellum was determined after 6 hrs of intravenous administration of the compound; [125I]- is used as radioactive isotope; format: ADME, tissue-based; conditions: rat; method in brief: as §5
[34] = Regional brain distribution in rat hypothalamus was determined after 30 min of intravenous administration of the compound; [125I]- is used as radioactive isotope; format: ADME, tissue-based; conditions: in vivo, 0.5 h; method in brief: as §1

SMILES: CN(C)Cc1ccccc1Oc1ccc(I)cc1N
- Dose/g [1]: 0.01%
- Dose/g [2]: 1.06%
- Dose [3]: 0.09%
- Dose/g [4]: 0.01%
- Dose [5]: 3.15%
- Dose [6]: 2.64%
- Dose [7]: 0.13%
- Dose/g [8]: 0.72%
- Dose [9]: 17.2%
- Dose [10]: 0.32%
- Dose/g [11]: 1.02%
- Dose/g [12]: 0.23%
- Dose [13]: 0.11%
- Dose/g [14]: 0.01%
- Dose/g [15]: 3.49%
- Dose/g [16]: 0.2%
- Dose [17]: 1.74%
- Dose [18]: 25.9%
- Dose/g [19]: 1.06%
- Dose/g [20]: 0.77%
- Dose/g [21]: 0.83%
- Dose/g [22]: 0.14%
- Dose [23]: 1.83%
- Dose/g [24]: 3.11%
- Dose [25]: 0.02%
- Dose/g [26]: 1.51%
- Dose/g [27]: 0.51%
- Dose [28]: 4.9%
- Dose/g [29]: 1.3%
- Dose [30]: 1.67%
- Dose [31]: 0.55%
- Dose [32]: 0.96%
- Dose/g [33]: 1.56%
- Dose/g [34]: 1.3%
